Data as given in ChEMBL document CHEMBL4396943, “The tetrahydroxanthone-dimer phomoxanthone A is a strong inducer of apoptosis in cisplatin-resistant solid cancer cells” (Bioorg Med Chem, 2019).
Active and inactive are the calls of the source. No cut-off for these calls is given here.

Key:
[1] = tested on: A2780cisR; test: Antiproliferative activity against human A2780cisR cells assessed as reduction in cell viability incubated for 72 hrs by MTT assay; type: functional, cell-based
Procedure, shortened: (§1)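 Cells seeded overnight in 96-well plates, then exposed to increasing concentrations (compound dissolved in DMSO, diluted in medium) for the stated time. MTT (5 mg/ml in PBS) added for 15 min, formazan dissolved in DMSO, absorbance read at 544 nm minus 690 nm background. IC50 = concentration giving 50% signal decrease. At least three independent experiments in triplicate.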

[2] = tested on: J82; test: Antiproliferative activity against human J82 cells assessed as reduction in cell viability incubated for 72 hrs by MTT assay; type: functional, cell-based; details: J82, 72 h; procedure, shortened: as §1
[3] = tested on: J82; test: Induction of apoptosis in cisplatin resistant human J82 cells assessed as depolarization of mitochondrial membrane potential at 5 to 10 uM incubated for 2 hrs by hoechst 33342 staining based fluorescence microscopy; type: functional
Procedure, shortened: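 J82CisR cells exposed 2 h, then labelled with TMRE and Hoechst 33342 for 20 min. TMRE signal imaged on a high-content fluorescence imaging platform. Untreated medium control and 20 µM CCCP positive control.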

[4] = tested on: J82; test: Induction of apoptosis in cisplatin resistant human J82 cells assessed as depolarization of mitochondrial membrane potential incubated for 2 hrs by TMRE staining based flow cytometry; type: functional, cell-based
Procedure, shortened: (§2)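 Cells seeded overnight; medium switched to FBS-free just before treatment to avoid TMRE ester cleavage. Exposure 1 h, 2 h or 24 h, then TMRE staining for 20 min. Cells trypsinized, centrifuged at 4 °C and read by flow cytometry. Medium as negative control, 20 µM CCCP as positive control. […]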

[5] = tested on: J82; test: Induction of apoptosis in human J82 cells assessed as depolarization of mitochondrial membrane potential incubated for 2 hrs by TMRE staining based flow cytometry; type: functional, cell-based
Procedure, shortened: (§3)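 Cells seeded overnight; complete medium swapped for FBS-free medium just before treatment to avoid TMRE ester cleavage. Exposure to PXA for 1 h, 2 h or 24 h. TMRE staining 20 min, cells collected by trypsinisation, ΔΨm read by flow cytometry. Medium served as negative control, 20 µM CCCP as positive control. Mean ± SEM reported.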

[6] = tested on: K562; test: Antiproliferative activity against human K562 cells assessed as reduction in cell viability incubated for 72 hrs by MTT assay; type: functional, cell-based; details: K562, 72 h; procedure, shortened: as §1
[7] = tested on: A2780; test: Ratio of IC50 for antiproliferative activity in human A2780 cells assessed as reduction in cell viability incubated for 24 hrs by MTT assay to IC50 for antiproliferative activity in human A2780 cells assessed as reduction in cell viability incubated for 72 hrs by MTT assay; type: functional
Procedure, shortened: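 MTT assay as for the viability IC50s (overnight seeding, MTT 15 min, DMSO solubilisation, 544/690 nm), with PXA incubation for 24 h versus 72 h. IC50 is the concentration giving a 50% signal decrease. At least three independent experiments.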

[8] = tested on: J82; test: Induction of apoptosis in cisplatin resistant human J82 cells assessed as accumulation in subG1 phase at 5 uM incubated for 24 hrs by propidium iodide staining based flow cytometry relative to control; type: functional
Procedure, shortened: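 Cells plated in 24-well plates (about 100,000/well) for one day, then treated 24 h. Where used, caspase inhibitor Q-VD-OPh (20 µM) was added 1 h before. Cells lysed in hypotonic buffer (0.1% sodium citrate, 0.1% Triton X-100, 100 µg/ml propidium iodide) overnight at 4 °C in the dark. Sub-G1 fraction read by flow cytometry. Medium control, cisplatin positive control.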

[9] = tested on: MDA-MB-231; test: Antiproliferative activity against cisplatin-resistant human MDA-MB-231 cells assessed as reduction in cell viability incubated for 72 hrs by MTT assay; type: functional, cell-based; details: MDA-MB-231, 72 h; procedure, shortened: as §1
[10] = tested on: A2780; test: Induction of apoptosis in human A2780 cells assessed as depolarization of mitochondrial membrane potential incubated for 2 hrs by TMRE staining based flow cytometry; type: functional, cell-based; procedure, shortened: as §3
[11] = tested on: J82; test: Induction of apoptosis in human J82 cells assessed as nuclear condensation by measuring reduced size and increased intensity of nuclei at 50 uM incubated for 24 hrs by hoechst 33342 staining based fluorescence microscopy; type: functional, cell-based
[12] = tested on: A2780; test: Cell cycle arrest in human A2780 cells assessed as accumulation at G1 phase at 10 uM incubated for 24 hrs by propidium iodide staining based flow cytometry (reference value: 61.8%); type: functional
Procedure, shortened: (§4)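 After 24 h exposure, cells washed in ice-cold PBS. About 2 million cells fixed in cold 70% ethanol at −20 °C for at least 24 h. Stained with 0.1% Triton X-100, 200 µg/ml RNase A and 20 µg/ml propidium iodide in PBS, 15 min at 37 °C in the dark. DNA content read by flow cytometry with doublet discrimination. Medium as untreated control, paclitaxel as G2/M control. Three independent experiments.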

[13] = tested on: J82; test: Cell cycle arrest in cisplatin resistant human J82 cells assessed as accumulation at G1 phase at 5 uM incubated for 24 hrs by propidium iodide staining based flow cytometry (reference value: 78.1%); type: functional; procedure, shortened: as §4
[14] = tested on: J82; test: Cell cycle arrest in human J82 cells assessed as accumulation at G1 phase at 1 uM incubated for 24 hrs by propidium iodide staining based flow cytometry (reference value: 69.6%); type: functional; procedure, shortened: as §4
[15] = tested on: A2780cisR; test: Induction of apoptosis in human A2780cisR cells assessed as decrease in mitochondrial membrane potential at 1 uM incubated for 24 hrs by TMRE staining based flow cytometry; type: functional, cell-based; procedure, shortened: as §3
[16] = tested on: J82; test: Cell cycle arrest in cisplatin resistant human J82 cells assessed as accumulation at G1 phase at 10 uM incubated for 24 hrs by propidium iodide staining based flow cytometry (reference value: 78.1%); type: functional; procedure, shortened: as §4
[17] = tested on: A2780; test: Induction of apoptosis in human A2780 cells assessed as increase in caspase 3 cleavage at 5 uM incubated for 24 hrs by proteome profiler analysis; type: functional, cell-based
Procedure, shortened: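 A2780 and A2780CisR cells treated 24 h with 5 µM PXA; apoptosis-related proteins profiled with a human apoptosis antibody array following kit instructions.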

[18] = tested on: A2780; test: Induction of apoptosis in human A2780 cells assessed as depolarization of mitochondrial membrane potential at 1 uM by TMRE staining based flow cytometry; type: functional, cell-based; details: TDE = time-dependent effect; procedure, shortened: as §2
[19] = tested on: A2780; test: Induction of apoptosis in human A2780 cells assessed as decrease in claspin expression at 5 uM incubated for 24 hrs by proteome profiler analysis; type: functional, cell-based
Procedure, shortened: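 A2780 cells treated 24 h with 5 µM, then apoptosis-related proteins read on an antibody array (Proteome Profiler human apoptosis array) per kit instructions.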

[20] = tested on: KYSE-510; test: Antiproliferative activity against human cisplatin resistant KYSE-510 cells assessed as reduction in cell viability incubated for 72 hrs by MTT assay; type: functional, cell-based; details: KYSE-510, 72 h; procedure, shortened: as §1
[21] = tested on: A2780cisR; test: Induction of apoptosis in human A2780cisR cells assessed as accumulation in subG1 phase at 1 uM incubated for 24 hrs by propidium iodide staining based flow cytometry relative to control; type: functional
Procedure, shortened: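 About 100,000 cells/well plated; after one day, treated 24 h. Cells lysed in hypotonic buffer (0.1% sodium citrate, 0.1% Triton X-100, 100 µg/ml propidium iodide) and kept overnight at 4 °C in the dark. Sub-G1 fraction measured by flow cytometry. Medium as control, cisplatin as positive control.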

CC(=O)OC[C@]12Oc3c(-c4ccc(O)c5c4O[C@@]4(COC(C)=O)C(=C(O)C[C@@H](C)[C@H]4OC(C)=O)C5=O)ccc(O)c3C(=O)C1=C(O)C[C@@H](C)[C@H]2OC(C)=O [PHOMOXANTHONE A]
IC50 ([1]; read-out: IC50): 1.37 to 1.38 µM | IC50 ([1]; read-out: pIC50 (converted)): 1.38 µM | IC50 [2]: 3.23 µM | Activity [3]: 100% | Activity [4]: Dose-dependent effect | IC50 ([4]; J82, 2 h): 2.75 µM | Activity [5]: Dose-dependent effect | IC50 ([5]; J82, 2 h): 3.34 µM | IC50 [6]: 1.86 µM | Ratio IC50 [7]: 2.5 | Activity [8]: 35% | IC50 [9]: 4.37 µM | Activity [10]: Dose-dependent effect | IC50 ([10]; A2780, 2 h): 0.75 µM | Activity [11]: Active | Activity [12]: 78.9% | Activity [13]: 79.3% | Activity [14]: 65% | Activity [15]: Active | Activity [16]: 81.2% | Activity [17]: Active | Activity [18]: Tde | Activity [19]: Active | IC50 [20]: 0.79 µM | Activity [21]: 70%
